Key:
[1] = Toxicity in human erythrocytes assessed as hemolysis at 25 uM after 24 hrs by spectrophotometry; type: cell-based, Erythrocyte; conditions: read-out: Activity
Outline: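 Citrated human blood was washed repeatedly in ice-cold PBS and made into a 2% w/v suspension. It was mixed 1:1 with compound in PBS and incubated 24 h at 37 °C. Supernatant hemoglobin was read at 405 nm. Percent hemolysis = (A at 24 h − A at 0 h) / water-lysis A × 100. Water gave 100% lysis, PBS served as negative control. Run in quintuplicate.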

Trypanosoma cruzi [2] = assay: Antitrypanosomal activity against Trypanosoma cruzi Tulahuen 2 epimastigotes assessed as inhibition of parasite growth at 25 uM after 5 days by spectrophotometric analysis; type: functional; conditions: Tulahuen 2, 120 h, read-out: GI
Outline: (§1)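 Tulahuen 2 epimastigotes were grown in BHI-Tryptose with 5% fetal calf serum at 28 °C, harvested in late log phase and seeded at 2 × 10^6/mL. Compound came from DMSO stock (final DMSO ≤1%, vehicle control). A590 was read at day 0 and day 5, and % inhibition was taken against the control. IC50 was the concentration halving control absorbance. Values are the mean of three experiments.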

Trypanosoma cruzi [3] = assay: Antitrypanosomal activity against Trypanosoma cruzi Tulahuen 2 epimastigotes assessed as inhibition of parasite growth after 5 days by spectrophotometric analysis; type: functional, organism-based; conditions: Tulahuen 2, 120 h; outline: as §1
[4] = Selectivity index, ratio of growth inhibition of Trypanosoma cruzi Tulahuen 2 epimastigotes at 25 uM to hemolysis of human erythrocytes at 25 uM
Outline: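 This is a ratio of two values. One is the % epimastigote growth inhibition (A590, day 5 versus day 0, against a DMSO control). The other is the % erythrocyte lysis (A405 after 24 h at 37 °C, relative to water lysis). Both are measured at the same compound concentration.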

[5] = biological target: Cruzipain (Trypanosoma cruzi) (UniProt P25779); assay: Inhibition of Trypanosoma cruzi cruzipain using Z-Phe-Arg-AMC as substrate at 100 uM preincubated for 5 mins before substrate addition measured after 10 mins by spectrofluorometry
Outline: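 Cruzipain was preincubated 5 min at room temperature with compound in 50 mM PBS pH 7.3 or acetate buffer pH 5.3 containing 5 mM DTT. Z-Phe-Arg-AMC was then added. Fluorescence (ex 380/em 460 nm) was followed 10 min at room temperature. Final DMSO was ≤10%, the solvent-only control was used, and a reference thiosemicarbazone inhibitor was included. Values are means of at least three experiments.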

Cruzipain (Trypanosoma cruzi), sequence (P25779 123-467 limits assumed): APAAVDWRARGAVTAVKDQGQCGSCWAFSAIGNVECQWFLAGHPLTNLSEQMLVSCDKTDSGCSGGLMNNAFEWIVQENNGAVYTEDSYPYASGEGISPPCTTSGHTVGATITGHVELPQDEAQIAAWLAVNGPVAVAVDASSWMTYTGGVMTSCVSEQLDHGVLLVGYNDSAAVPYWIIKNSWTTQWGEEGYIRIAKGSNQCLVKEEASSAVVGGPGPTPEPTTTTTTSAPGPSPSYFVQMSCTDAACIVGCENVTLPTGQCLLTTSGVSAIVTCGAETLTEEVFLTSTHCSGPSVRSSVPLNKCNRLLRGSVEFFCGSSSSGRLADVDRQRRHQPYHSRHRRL

SMILES | hemolysis at 24 h, 25 µM [1] | inhibition of growth at 25 µM (Trypanosoma cruzi [2]) | IC50 (Trypanosoma cruzi [3]) | Ratio [4] | inhibition [5]
Cc1cccc2c1CC/C2=N\NC(N)=S | 0.1% | 98.5% | 4 µM | 985 | –
CC1CS(=O)(=O)CCN1/N=C/c1ccc([N+](=O)[O-])o1 (centres undefined) [NIFURTIMOX] | – | 100% | – | – | –
COc1ccc2c(c1OC)CC/C2=N\NC(N)=S | 0.1% | 98.9% | 1.8 µM | 989 | 61%
Cc1cc(Br)c(C)c2c1/C(=N/NC(N)=S)CC2 | 2.4% | 51% | 25 µM | 21.2 | –
Cc1cc2c(c(C)c1Cl)/C(=N/NC(N)=S)CC2 | 2.8% | 14.4% | > 50 µM | 5.1 | –
S=C(N/N=C1\CCc2ccccc21)Nc1ccc(Cl)cc1 | 0.1% | 50.8% | 25 µM | 508 | –
Cc1ccc2c(c1)CC/C2=N\NC(N)=S | 0.5% | 100% | 3.6 µM | 200 | –
S=C(N/N=C1\CCc2ccccc21)Nc1ccccc1 | 2.7% | 69.6% | 7.7 µM | 25.8 | –
Cc1cc(C)c2c(c1)CC/C2=N\NC(N)=S | 0.1% | 66.5% | 4.3 µM | 665 | –
NC(=S)N/N=C1\CCc2ccccc21 | 0.2% | 80.8% | 18.6 µM | 404 | –
COc1cc2c(cc1OC)/C(=N/NC(=S)Nc1ccc(C)cc1)CC2 | 4.2% | 77.7% | 3 µM | 18.5 | –
NC(=S)N/N=C1\CCc2cc(F)ccc21 | 0.2% | 84.2% | 8.3 µM | 421 | –
COc1ccc2c(c1)/C(=N/NC(N)=S)CC2 | 7.5% | 100% | 7.5 µM | 13.3 | 0%
NC(=S)N/N=C1\CCc2ccc([N+](=O)[O-])cc21 | 0.1% | 3.1% | > 50 µM | 310 | 24%
Cc1ccc(NC(=S)N/N=C2\CCc3ccccc32)cc1 | 1.6% | 76% | 5.9 µM | 47.5 | –
NC(=S)N/N=C1\CCc2cc(Cl)ccc21 | 0.1% | 1.7% | > 50 µM | 170 | –
NC(=S)N/N=C1\CCc2c1cccc2[N+](=O)[O-] | 4.5% | 22% | > 50 µM | 4.9 | –
COc1ccc2c(c1)CC/C2=N\NC(N)=S | 0.8% | 92.1% | 7.5 µM | 115.1 | –
COc1cc2c(cc1OC)/C(=N/NC(=S)Nc1ccc(Cl)cc1)CC2 | 0.1% | 77% | 1 µM | 770 | 67%
COc1cc2c(cc1OC)/C(=N/NC(N)=S)CC2 | 0.1% | 19% | > 50 µM | 190 | 1.7%
COc1cccc2c1CC/C2=N\NC(N)=S | 1% | 84.2% | 6.2 µM | 84.2 | 9.8%
NC(=S)N/N=C1\CCc2cc(Br)ccc21 | 2.4% | 98.8% | 2.3 µM | 41.2 | –
C[C@@H]1[C@H](O)[C@@H](C)/C=C/C=C/C=C/C=C/C=C/C=C/C=C/[C@H](O[C@@H]2O[C@H](C)[C@@H](O)[C@H](N)[C@@H]2O)C[C@@H]2O[C@](O)(C[C@@H](O)C[C@@H](O)[C@H](O)CC[C@@H](O)C[C@@H](O)CC(=O)O[C@H]1C)C[C@H](O)[C@H]2C(=O)O [AMPHOTERICIN B] | 100% | 100% | 0.152 µM | 1 | –
COc1cc2c(cc1OC)/C(=N/NC(=S)Nc1ccccc1)CC2 | 0.4% | 67.5% | 1 µM | 168.8 | 0%
Cc1cc(C)c2c(c1Br)CC/C2=N\NC(N)=S | 7.7% | 100% | 5.7 µM | 12.9 | –
Cc1cc2c(c(C)c1Cl)CC/C2=N\NC(N)=S | 0.1% | 83.7% | 7.8 µM | 837 | –
CC/C(=N\N=C(\N)S)c1cccc(Br)c1 | – | – | – | – | 100%

Source: ChEMBL document CHEMBL1914328, “Thiosemicarbazones derived from 1-indanones as new anti-Trypanosoma cruzi agents” (Bioorg Med Chem, 2011)
